Calls of active or inactive are those of the source. The calls are words filed in the database; no cut-off is given here.
Key:
Acetylcholinesterase [1] = target: T1, Acetylcholinesterase (Homo sapiens, UniProt P22303); assay: Inhibition of human erythrocyte AChE induced amyloid beta (1 to 40) aggregation at 25 uM after 24 hrs by ThT-based fluorometric method relative to control
How it was run: (§1)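 HFIP-pretreated Aβ1-40 (230 µM final) co-incubated 24 h at room temperature with human AChE (2.3 µM; Aβ/AChE 100:1) ± compound in sodium phosphate buffer pH 8.0. Then 5 µM thioflavin T in glycine-NaOH pH 8.5 was added and read at ex 446/em 490 nm. Triplicate. % inhibition calculated from fluorescence with/without inhibitor, each minus its blank (Aβ alone, AChE alone, Aβ+inhibitor).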

[2] = Inhibition of rat serum BuChE using butyrylthiocholine iodide as substrate after 15 mins by Ellman's method; type: ADME
Rattus norvegicus = species on record: Rattus norvegicus; assay: Selectivity index, ratio of IC50 for rat serum BuChE to IC50 for rat cortex homogenate AChE
How it was run: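 Modified Ellman assay. AChE from 5% rat cortex homogenate, pre-incubated 5 min with iso-OMPA (4.0 mmol/L). BuChE from 25% rat serum. Enzyme incubated with compound (<1% DMSO) and acetyl- or butyrylthiocholine iodide (1 mmol/L) in phosphate buffer pH 7.4 for 15 min at 37 °C. DTNB added, read at 405 nm. IC50 from 3 independent experiments. Index = BuChE IC50/AChE IC50.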

[3] = Metal chelating activity assessed as mole fraction of compound required to show 1:1 stoichiometry for Cu2+-compound complex up to 37.5 uM after 30 mins by UV-vis spectrophotometric method
How it was run: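 Molar-ratio titration in methanol: compound fixed at 37.5 µM final with CuCl2 at 3.75-93.75 µM final. Absorbance at 386 nm taken after numerical subtraction of CuCl2 and compound spectra, and plotted against mole fraction of compound. Stoichiometry taken from the intersection of two straight lines.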

Mus musculus = assay: Reversal of scopolamine-induced memory impairment in po dosed Kunming mouse assessed as increase in step-down latency time administered 60 mins prior to training trial followed by scopolamine challenge at 30 mins post dose measured 24 hrs after training trial by passive avoidance test; type: functional, organism-based
How it was run: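 Kunming mice, 18–22 g, six weeks old, either sex; 10 per group. Oral dosing 1 h before training (test compound 3.67, 7.33, 22 mg/kg; donepezil 5.0 mg/kg), scopolamine 3 mg/kg i.p. 30 min later. Training: 0.5 mA, 2 s foot shock on stepping off the block. Step-down latency measured 24 h later. Mean ± SEM.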

[4] = Cytotoxicity against human SH-SY5Y cells assessed as cell viability at 100 uM after 24 hrs by MTT assay relative to control; type: cell-based; conditions: read-out: Activity
How it was run: (§2)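 SH-SY5Y cells grown in DMEM with 10% FBS at 37 °C, 5% CO2, seeded 4 × 10^4 cells/well and incubated 24 h. Compounds given at 1, 10 and 100 µM (1% DMSO final) for 24 h. MTT (5 mg/ml) added for 4 h, cells lysed overnight in DMF/SDS, absorbance read at 590 nm against control. Three independent experiments.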

[5] = target: Amyloid-beta precursor protein (Homo sapiens) (UniProt P05067); assay: Inhibition of amyloid beta (1 to 42) (unknown origin) self aggregation at 12.5 uM after 24 hrs by ThT-based fluorometric method relative to control
How it was run: (§3)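 Aβ1-42 (25 µM final) incubated 24 h at 37 °C with or without compound (1-50 µM) in 50 mM phosphate buffer pH 7.4. Thioflavin T (5 µM in glycine-NaOH pH 8.5) then added, fluorescence read at ex 446/em 490 nm. Inhibition = (1-IFi/IFc)×100 after background subtraction. Run in triplicate.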

PC-12 [6] = assay: Neuroprotective activity against H2O2 induced cell injury in rat PC12 cells assessed as cell viability at 1 uM preincubated for 24 hrs followed by incubation with H2O2 for 2 hrs measured after 24 hrs by MTT assay (reference value: 43.9%); type: functional; conditions: read-out: Activity
How it was run: (§4)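 PC12 cells in phenol-red-free DMEM with 10% FCS, plated at 10^5 cells/well. Cells preincubated 24 h with compound (1.0 or 10.0 µM; dissolved in 2% DMSO, diluted in PBS), then exposed to H2O2 100 µM for 2 h. Medium replaced; viability assessed 24 h later by MTT (4 h, 37 °C), lysis in DMF/SDS, A590.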

[7] = target: Amyloid-beta precursor protein (Homo sapiens) (UniProt P05067); assay: Inhibition of amyloid beta (1 to 42) (unknown origin) self aggregation at 50 uM after 24 hrs by ThT-based fluorometric method relative to control; how it was run: as §3
[8] = target: Amyloid-beta precursor protein (Homo sapiens) (UniProt P05067); assay: Inhibition of amyloid beta (1 to 42) (unknown origin) self aggregation at 25 uM after 24 hrs by ThT-based fluorometric method relative to control
How it was run: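 Aβ1-42 (25 µM final) incubated at 37 °C for 24 h ± compound in 50 mM phosphate buffer pH 7.4, with DMSO stocks diluted in buffer. Then 5 µM thioflavin T in 50 mM glycine-NaOH pH 8.5 was added and read at ex 446/em 490 nm. Run in triplicate. % inhibition = (1−IFi/IFc)×100 after background subtraction.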

Acetylcholinesterase [9] = target: T1, Acetylcholinesterase; assay: Inhibition of human erythrocyte AChE induced amyloid beta (1 to 40) aggregation after 24 hrs by ThT-based fluorometric method; how it was run: as §1
SH-SY5Y = assay: Cytotoxicity against human SH-SY5Y cells assessed as reduction in cell viability up to 10 uM after 24 hrs by MTT assay; type: cell-based; how it was run: as §2
[10] = Metal chelating activity assessed as compound-Fe2+ complex formation by measuring shift in maximum absorption wavelength at 37.5 uM after 30 mins by UV-vis spectrophotometric method
How it was run: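 UV absorption scanned from 200 to 600 nm after 30 min at room temperature in methanol. Compound and each metal salt (CuCl2, ZnCl2, AlCl3, FeSO4) were at 37.5 µM final. Spectra compared with and without metal.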

Acetylcholinesterase [11] = target: Acetylcholinesterase (Electrophorus electricus, UniProt O42275); assay: Inhibition of electric eel AChE using acetylthiocholine iodide as substrate after 15 mins by Ellman's method
PC-12 [12] = assay: Neuroprotective activity against H2O2-induced cell injury in rat PC12 cells assessed as cell viability at 10 uM preincubated for 24 hrs followed by incubation with H2O2 for 2 hrs measured after 24 hrs by MTT assay (reference value: 43.9%); type: functional; conditions: read-out: Activity; how it was run: as §4
[13] = Solubility of the compound in water; type: physicochemical; conditions: buffer

Amyloid-beta precursor protein (Homo sapiens), sequence (P05067 whole entry): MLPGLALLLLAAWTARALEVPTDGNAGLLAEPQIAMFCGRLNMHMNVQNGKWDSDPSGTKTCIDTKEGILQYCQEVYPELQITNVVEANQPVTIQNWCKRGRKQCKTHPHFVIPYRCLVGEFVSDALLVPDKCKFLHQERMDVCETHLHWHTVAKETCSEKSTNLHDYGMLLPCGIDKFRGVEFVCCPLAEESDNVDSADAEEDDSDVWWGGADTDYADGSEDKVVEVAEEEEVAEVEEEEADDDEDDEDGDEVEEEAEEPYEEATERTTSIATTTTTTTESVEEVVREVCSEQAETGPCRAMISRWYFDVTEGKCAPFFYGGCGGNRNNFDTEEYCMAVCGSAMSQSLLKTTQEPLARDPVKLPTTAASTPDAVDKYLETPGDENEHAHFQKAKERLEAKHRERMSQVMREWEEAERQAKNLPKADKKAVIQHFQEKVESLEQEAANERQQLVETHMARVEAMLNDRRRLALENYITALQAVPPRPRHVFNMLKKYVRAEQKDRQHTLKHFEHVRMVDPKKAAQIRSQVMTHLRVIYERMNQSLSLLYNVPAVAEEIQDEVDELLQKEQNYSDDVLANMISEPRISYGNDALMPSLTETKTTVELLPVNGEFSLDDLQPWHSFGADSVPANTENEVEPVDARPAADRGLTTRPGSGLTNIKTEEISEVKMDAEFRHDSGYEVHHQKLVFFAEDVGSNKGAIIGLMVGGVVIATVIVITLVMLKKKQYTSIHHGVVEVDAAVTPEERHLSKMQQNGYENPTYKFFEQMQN
T1 sequence (P22303 whole entry): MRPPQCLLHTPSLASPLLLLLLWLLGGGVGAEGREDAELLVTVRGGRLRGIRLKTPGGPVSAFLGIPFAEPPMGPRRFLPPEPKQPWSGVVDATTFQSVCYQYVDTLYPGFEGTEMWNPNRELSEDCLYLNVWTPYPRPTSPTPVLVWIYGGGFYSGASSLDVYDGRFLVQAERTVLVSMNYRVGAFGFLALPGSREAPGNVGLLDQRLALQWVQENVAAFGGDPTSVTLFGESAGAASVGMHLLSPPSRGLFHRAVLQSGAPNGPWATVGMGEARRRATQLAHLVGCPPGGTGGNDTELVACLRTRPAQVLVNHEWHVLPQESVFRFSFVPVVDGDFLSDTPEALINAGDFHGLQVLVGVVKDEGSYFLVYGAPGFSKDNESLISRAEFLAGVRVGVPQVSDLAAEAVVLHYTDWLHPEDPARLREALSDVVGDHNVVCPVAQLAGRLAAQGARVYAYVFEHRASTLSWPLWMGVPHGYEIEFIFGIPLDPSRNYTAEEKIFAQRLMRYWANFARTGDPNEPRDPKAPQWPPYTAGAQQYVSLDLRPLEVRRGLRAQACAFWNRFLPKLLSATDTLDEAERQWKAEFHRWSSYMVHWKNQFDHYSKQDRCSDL
Acetylcholinesterase (Electrophorus electricus, UniProt O42275), sequence (O42275 whole entry): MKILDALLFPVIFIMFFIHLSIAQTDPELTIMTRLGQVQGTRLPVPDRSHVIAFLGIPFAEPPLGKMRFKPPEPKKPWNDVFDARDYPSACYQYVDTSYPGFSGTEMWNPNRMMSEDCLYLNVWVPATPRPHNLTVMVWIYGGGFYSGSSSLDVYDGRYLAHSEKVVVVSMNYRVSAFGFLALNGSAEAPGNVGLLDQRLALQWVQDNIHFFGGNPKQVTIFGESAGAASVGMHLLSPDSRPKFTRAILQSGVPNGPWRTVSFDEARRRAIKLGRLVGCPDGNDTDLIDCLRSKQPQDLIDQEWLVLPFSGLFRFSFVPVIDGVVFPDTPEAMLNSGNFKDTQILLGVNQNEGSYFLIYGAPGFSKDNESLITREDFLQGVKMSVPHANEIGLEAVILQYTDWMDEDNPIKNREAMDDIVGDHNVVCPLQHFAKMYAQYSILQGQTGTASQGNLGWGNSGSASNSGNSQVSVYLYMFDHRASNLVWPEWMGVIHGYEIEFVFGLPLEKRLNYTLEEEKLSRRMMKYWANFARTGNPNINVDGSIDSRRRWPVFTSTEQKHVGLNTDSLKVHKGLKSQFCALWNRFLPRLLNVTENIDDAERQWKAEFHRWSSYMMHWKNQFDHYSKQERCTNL

Compound: CCN(CCCCNC(=O)COc1ccc(-c2cc(=O)c3c(O)c(OC)c(OC)cc3o2)cc1)Cc1ccccc1OC
- inhibition (Acetylcholinesterase [1]): 32.7%
- IC50 [2]: > 500 µM
- Ratio IC50 (Rattus norvegicus): > 9800
- Activity [3]: 0.99 molar ratio
- Activity (Mus musculus): Dose-dependent effect
- viability at 24 h, 100 µM [4]: 82.4%
- inhibition [5]: 43.6%
- viability at 1 µM (PC-12 [6]): 67.6%
- inhibition [7]: 75.2%
- inhibition [8]: 57.1%
- inhibition (Acetylcholinesterase [9]): Dose-dependent effect
- Activity (SH-SY5Y): Non-Toxic
- Activity [10]: inactive
- IC50 (Acetylcholinesterase [11]): 15.9 µM
- viability at 10 µM (PC-12 [12]): 82.7%
- solubility [13]: Insoluble

From ChEMBL document CHEMBL4052630, “Design, synthesis and evaluation of scutellarein-O-acetamidoalkylbenzylamines as potential multifunctional agents for the treatment of Alzheimer's disease” (Eur J Med Chem, 2017)
